Assay results published in ChEMBL document CHEMBL1137665, “Antistaphylococcal activity of CG400549, a new experimental FabI inhibitor, compared with that of other agents” (2007).

Assays:
Assay type in all cases: functional
Staphylococcus aureus [1] = assay: Antimicrobial activity against panton-valentine leukocidin-negative community-acquired methicillin-resistant Staphylococcus aureus 481 by agar dilution CLSI method
Method in brief: (§1)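 CLSI agar dilution MIC against S. aureus clinical isolates. Calcium was added to the medium for daptomycin testing. Vancomycin plates were read after a full 24-h incubation.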

Staphylococcus aureus [2] = assay: Antimicrobial activity against community-acquired vancomycin-intermediate Staphylococcus aureus 504 by agar dilution CLSI method; method in brief: as §1
Staphylococcus aureus [3] = assay: Antimicrobial activity against methicillin-resistant Staphylococcus aureus 525 by agar dilution CLSI method; method in brief: as §1
Staphylococcus aureus [4] = assay: Antimicrobial activity against vancomycin-intermediate Staphylococcus aureus 504 after 50 passages by multi-step resistance selection technique
Method in brief: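 Multistep selection: S. aureus strains (MSSA and MRSA, including VISA and VRSA) were passaged serially once daily in subinhibitory concentrations of each antimicrobial. Mutant and parent identities were confirmed by pulsed-field gel electrophoresis at the end of the study. Mutant MIC stability was checked after 10 daily subcultures on antibiotic-free media.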

Staphylococcus aureus [5] = assay: Antimicrobial activity against vancomycin-resistant Staphylococcus aureus 509 Michigan after 20 passages by multi-step resistance selection technique
Method in brief: (§2)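 Multistep selection: 10 S. aureus strains (8 MRSA incl. two VRSA, two VISA; 2 MSSA) serially passaged daily at subinhibitory concentrations of each antimicrobial; MICs of mutants retested and compared with parent; clone identity versus parent confirmed by pulsed-field gel electrophoresis at study end.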

Staphylococcus aureus [6] = assay: Antimicrobial activity against vancomycin-resistant Staphylococcus aureus 510 Hershey after 18 passages by multi-step resistance selection technique; method in brief: as §2
Staphylococcus aureus [7] = assay: Antimicrobial activity against methicillin-resistant Staphylococcus aureus 525 after 20 passages by multi-step resistance selection technique
Method in brief: (§3)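 Multistep selection by daily serial passage of each strain in subinhibitory drug concentrations for the stated number of passages. Mutant MIC was then determined. Identity of mutants and parents was confirmed by pulsed-field gel electrophoresis.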

Staphylococcus aureus [8] = assay: Antimicrobial activity against methicillin-resistant Staphylococcus aureus 547 after 21 passages by multi-step resistance selection technique; method in brief: as §3
Staphylococcus aureus [9] = assay: Antimicrobial activity against vancomycin-intermediate Staphylococcus aureus 555 Hershey after 50 passages by multi-step resistance selection technique; method in brief: as §2
Staphylococcus aureus [10] = assay: Antimicrobial activity against methicillin-susceptible Staphylococcus aureus 540 after 24 passages by multi-step resistance selection technique; method in brief: as §3
Staphylococcus aureus [11] = assay: Antimicrobial activity against panton-valentine leukocidin-negative community-acquired methicillin-resistant Staphylococcus aureus 481 after 14 passages with daptomycin measured after 10 antibiotic-free subculture by multi-step resistance selection technique
Method in brief: (§4)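 Mutants from multistep daily serial passage in subinhibitory drug were then subcultured daily 10 times on antibiotic-free medium. MIC was redetermined after these subcultures to assess stability. Clone identity was checked by pulsed-field gel electrophoresis.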

Staphylococcus aureus [12] = assay: Antimicrobial activity against panton-valentine leukocidin-positive community-acquired methicillin-resistant Staphylococcus aureus 490 after 14 passages with daptomycin measured after 10 antibiotic-free subculture by multi-step resistance selection technique
Method in brief: (§5)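 Multistep-selected mutants (daily passage at subinhibitory drug levels) then subcultured 10 times daily on antibiotic-free medium; MIC redetermined afterwards and compared with the MIC recorded at the end of selection; clone identity to parent checked by pulsed-field gel electrophoresis.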

Staphylococcus aureus [13] = assay: Antimicrobial activity against vancomycin-intermediate Staphylococcus aureus 504 after 22 passages with Linezolid measured after 10 times antibiotic-free subculture by multi-step resistance selection technique; method in brief: as §5
Staphylococcus aureus [14] = assay: Antimicrobial activity against vancomycin-intermediate Staphylococcus aureus 504 after 16 passages with quinupristin-dalfopristin measured after 10 times antibiotic-free subculture by multi-step resistance selection technique; method in brief: as §5
Staphylococcus aureus [15] = assay: Antimicrobial activity against vancomycin-resistant Staphylococcus aureus 509 Michigan after 14 passages with CG400549 measured after 10 antibiotic-free subculture by multi-step resistance selection technique; method in brief: as §5
Staphylococcus aureus [16] = assay: Antimicrobial activity against methicillin and vancomycin-resistant Staphylococcus aureus 510 after single-step resistance selection by agar dilution CLSI method
Method in brief: (§6)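 Single-step selection on drug-containing agar across 10 strains (2 MSSA, 8 MRSA, including VRSA and VISA). Colonies arising on confluent background growth were retested by CLSI agar dilution MIC. Resistance was defined as an MIC more than 4× the parent MIC.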

Staphylococcus aureus [17] = assay: Antimicrobial activity against vancomycin-resistant Staphylococcus aureus 510 Hershey after 14 passages with CG400549 measured after 10 antibiotic-free subculture by multi-step resistance selection technique; method in brief: as §5
Staphylococcus aureus [18] = assay: Antimicrobial activity against vancomycin-intermediate Staphylococcus aureus 555 Hershey by agar dilution CLSI method
Method in brief: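 Agar dilution MIC per CLSI methodology; calcium supplemented for daptomycin testing; vancomycin plates read after a full 24-h incubation.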

Staphylococcus aureus [19] = assay: Antimicrobial activity against methicillin-susceptible Staphylococcus aureus 543 by agar dilution CLSI method; method in brief: as §1
Staphylococcus aureus [20] = assay: Antimicrobial activity against panton-valentine leukocidin-positive community-acquired methicillin-resistant Staphylococcus aureus 490 after 14 passages by multi-step resistance selection technique; method in brief: as §2
Staphylococcus aureus [21] = assay: Antimicrobial activity against methicillin-resistant Staphylococcus aureus 547 after 48 passages with Linezolid measured after 10 antibiotic-free subculture by multi-step resistance selection technique; method in brief: as §4
Staphylococcus aureus [22] = assay: Antimicrobial activity against vancomycin-intermediate Staphylococcus aureus 555 Hershey after 14 passages with CG400549 measured after 10 antibiotic-free subculture by multi-step resistance selection technique; method in brief: as §5
Staphylococcus aureus [23] = assay: Antimicrobial activity against methicillin-susceptible Staphylococcus aureus 540 after 16 passages with quinupristin-dalfopristin measured after 10 antibiotic-free subculture by multi-step resistance selection technique; method in brief: as §4
Staphylococcus aureus [24] = assay: Antimicrobial activity against methicillin-susceptible Staphylococcus aureus 543 after 14 passages with CG400549 measured after 10 antibiotic-free subculture by multi-step resistance selection technique; method in brief: as §4
Staphylococcus aureus [25] = assay: Antimicrobial activity against methicillin-susceptible Staphylococcus aureus 543 after 15 passages with Linezolid measured after 10 antibiotic-free subculture by multi-step resistance selection technique; method in brief: as §4
Staphylococcus aureus [26] = assay: Antimicrobial activity against methicillin-resistant vancomycin-intermediate Staphylococcus aureus 555 after single-step resistance selection by agar dilution CLSI method; method in brief: as §6
Staphylococcus aureus [27] = assay: Antimicrobial activity against methicillin-resistant Staphylococcus aureus 481 after single-step resistance selection by agar dilution CLSI method; method in brief: as §6
Staphylococcus aureus [28] = assay: Antimicrobial activity against methicillin-resistant Staphylococcus aureus 525 after single-step resistance selection by agar dilution CLSI method; method in brief: as §6
Staphylococcus aureus [29] = assay: Antimicrobial activity against methicillin-resistant Staphylococcus aureus 547 after single-step resistance selection by agar dilution CLSI method; method in brief: as §6
Staphylococcus aureus [30] = assay: Antimicrobial activity against methicillin-susceptible Staphylococcus aureus 543 after single-step resistance selection by agar dilution CLSI method; method in brief: as §6
Staphylococcus aureus [31] = assay: Antimicrobial activity against vancomycin-intermediate Staphylococcus aureus 504 after 14 passages by multi-step resistance selection technique; method in brief: as §2
Staphylococcus aureus [32] = assay: Antimicrobial activity against vancomycin-resistant Staphylococcus aureus 509 Michigan after 14 passages by multi-step resistance selection technique; method in brief: as §2
Staphylococcus aureus [33] = assay: Antimicrobial activity against vancomycin-resistant Staphylococcus aureus 510 Hershey after 14 passages by multi-step resistance selection technique; method in brief: as §2
Staphylococcus aureus [34] = assay: Antimicrobial activity against methicillin-resistant Staphylococcus aureus 525 after 14 passages by multi-step resistance selection technique; method in brief: as §3
Staphylococcus aureus [35] = assay: Antimicrobial activity against vancomycin-intermediate Staphylococcus aureus 555 Hershey after 14 passages by multi-step resistance selection technique; method in brief: as §2
Staphylococcus aureus [36] = assay: Antimicrobial activity against methicillin-susceptible Staphylococcus aureus 540 after 14 passages by multi-step resistance selection technique; method in brief: as §3
Staphylococcus aureus [37] = assay: Antimicrobial activity against methicillin-susceptible Staphylococcus aureus 543 after 14 passages by multi-step resistance selection technique; method in brief: as §3

Measured: MIC

CCCCCCCCCC(=O)N[C@@H](Cc1c[nH]c2ccccc12)C(=O)N[C@H](CC(N)=O)C(=O)N[C@@H](CC(=O)O)C(=O)N[C@@H]1C(=O)NCC(=O)N[C@@H](CCCN)C(=O)N[C@@H](CC(=O)O)C(=O)N[C@H](C)C(=O)N[C@@H](CC(=O)O)C(=O)NCC(=O)N[C@H](CO)C(=O)N[C@@H]([C@H](C)CC(=O)O)C(=O)N[C@@H](CC(=O)c2ccccc2N)C(=O)O[C@@H]1C
8 µg/mL: Staphylococcus aureus [5] | Staphylococcus aureus [6] | Staphylococcus aureus [7] | Staphylococcus aureus [8] | Staphylococcus aureus [10] | Staphylococcus aureus [11] | Staphylococcus aureus [20] | Staphylococcus aureus [22]
4 µg/mL: Staphylococcus aureus [2] | Staphylococcus aureus [12]
2 µg/mL: Staphylococcus aureus [14] | Staphylococcus aureus [21] | Staphylococcus aureus [23] | Staphylococcus aureus [25]
1 µg/mL: Staphylococcus aureus [1] | Staphylococcus aureus [3] | Staphylococcus aureus [13] | Staphylococcus aureus [15] | Staphylococcus aureus [17] | Staphylococcus aureus [19] | Staphylococcus aureus [24]
16 µg/mL: Staphylococcus aureus [4] | Staphylococcus aureus [18]
32 µg/mL: Staphylococcus aureus [9]
0.5 µg/mL: Staphylococcus aureus [16] | Staphylococcus aureus [26] | Staphylococcus aureus [27] | Staphylococcus aureus [28] | Staphylococcus aureus [29] | Staphylococcus aureus [30]

Cc1c(N)cccc1Cn1ccc(OCCc2cccs2)cc1=O [CG-400549]
0.25 µg/mL: Staphylococcus aureus [1] | Staphylococcus aureus [2] | Staphylococcus aureus [3] | Staphylococcus aureus [11] | Staphylococcus aureus [12] | Staphylococcus aureus [13] | Staphylococcus aureus [18]
16 µg/mL: Staphylococcus aureus [36]
0.5 µg/mL: Staphylococcus aureus [14]
> 64 µg/mL: Staphylococcus aureus [32] | Staphylococcus aureus [15]
2 µg/mL: Staphylococcus aureus [31] | Staphylococcus aureus [35] | Staphylococcus aureus [22]
8 µg/mL: Staphylococcus aureus [37] | Staphylococcus aureus [24]
0.125 µg/mL: Staphylococcus aureus [16] | Staphylococcus aureus [19] | Staphylococcus aureus [21] | Staphylococcus aureus [23] | Staphylococcus aureus [25] | Staphylococcus aureus [26] | Staphylococcus aureus [27] | Staphylococcus aureus [28] | Staphylococcus aureus [29] | Staphylococcus aureus [30]
4 µg/mL: Staphylococcus aureus [33] | Staphylococcus aureus [34] | Staphylococcus aureus [17]
